This is an account of results in ChEMBL document CHEMBL4028848, “Discovery of N-{4-[5-(4-Fluorophenyl)-3-methyl-2-methylsulfanyl-3H-imidazol-4-yl]-pyridin-2-yl}-acetamide (CBS-3595), a Dual p38α MAPK/PDE-4 Inhibitor with Activity against TNFα-Related Diseases” (J Med Chem, 2017).

Activity calls are given as the source filed them. No cut-off for these calls is given here.

Data set [1] deals with Adenosine receptor A1 (Homo sapiens) (UniProt P30542). Kind of data set: Antagonist activity at adenosine A1 receptor (unknown origin) at 10 uM relative to control.
Data set [2] concerns the target Ephrin type-B receptor 2 (Homo sapiens) (UniProt P29323). Kind of data set: Inhibition of EphB2 (unknown origin) at 10 uM relative to control.
The target in data set [3] is Dual specificity mitogen-activated protein kinase kinase 6 (Homo sapiens) (UniProt P52564). Briefly: Inhibition of MKK6 (unknown origin) assessed as decrease in p38alpha MAPK phosphorylation at 10 uM relative to control.
Data set [4] concerns Rattus norvegicus. Briefly: In vivo inhibition of P38 MAPKalpha in Sprague-Dawley rat assessed as decrease in LPS-stimulated TNFalpha level in serum at 1 mg/kg, po pretreated for 1 hr followed by LPS addition measured after 2 hrs relative to control. Type of data set: functional. The gist of the method: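 Sprague–Dawley rats (8/group) were dosed orally with vehicle or 1, 3 or 10 mg/kg. LPS 0.1 mg/kg i.v. was given 1 h after dosing. Blood was collected 2 h later and serum TNFα measured. Inhibition was calculated relative to the mean of vehicle-treated animals.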

For data set [5], the species on record is Homo sapiens. Kind of data set: Inhibition of PDE4 in LPS-stimulated human whole blood assessed as decrease in leukotriene B4 level in plasma.
Data set [6] has as its system Cynomolgus monkey. Kind of data set: In vivo inhibition of P38 MAPKalpha in po dosed cynomolgus monkey assessed as decrease in TNFalpha level in LPS-stimulated whole blood pretreated for 4 weeks followed by ex vivo LPS addition measured on day 27. The class given is functional, organism-based. Particulars: Macaca fascicularis.
For data set [7], the system named is Liver. Briefly: Drug metabolism in rat liver microsomes assessed as 4-(4-(4-fluorophenyl)-1-methyl-2-(methylsulfinyl)-1H-imidazol-5-yl)pyridin-2-amine formation at 10 to 100 uM. The class given is ADME, microsome. The essentials: (§1)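 Test compound incubated at 10, 30 and 100 μM with liver microsomes from rat, Cynomolgus monkey or human, and metabolites monitored.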

Data set [8] can be described thus: Drug metabolism in cynomolgus monkey liver microsomes assessed as 4-(4-(4-fluorophenyl)-1-methyl-2-(methylsulfinyl)-1H-imidazol-5-yl)pyridin-2-amine formation at 10 to 100 uM. Type of data set: ADME, Macaca fascicularis, microsome. The gist of the method: as §1
Data set [9] is described as follows: Drug metabolism in cynomolgus monkey liver microsomes assessed as N-(4-(4-(4-fluorophenyl)-1-methyl-2-(methylsulfinyl)-1H-imidazol-5-yl)pyridin-2-yl)acetamide formation at 10 to 100 uM. Type of data set: ADME, Macaca fascicularis, microsome. The essentials:
as §1

Data set [10] is described as follows: Drug uptake in LPS-stimulated female Lewis rat serum at 10 mg/kg, po pretreated for 1 hrs followed by LPS addition measured after 1.5 hrs post dose. Type of data set: ADME, organism-based. Particulars: read-out: Drug uptake. The essentials: (§2)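 Female Lewis rats, n = 8/group, dosed orally at 10 mg/kg at 1, 3 or 5 h before LPS challenge. Serum aliquots taken 1.5 h after LPS were used to measure drug concentration.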

Data set [11] deals with Rattus norvegicus. Briefly: Antiarthritic activity in Lewis rat assessed as collagen oligomeric matrix protein level in serum at 50 mg/kg, po qd administered for 10 days (Rbv = 0.17 +/- 0.02 U/l). Type of data set: functional. The gist of the method:
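Collagen-induced arthritis in male Lewis rats (5–6 per group). Groups received vehicle, dexamethasone 1 mg/kg, test item 50 mg/kg once daily, or 25 mg/kg twice daily for 10 days. Body weight, arthritic score and paw volume were monitored, and serum COMP was measured at the end.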

For data set [12], the system named is Mus musculus. Briefly: Antiarthritic activity in human TNF transgenic mouse model assessed as reduction in paw swelling at 20 to 50 mg/kg/day, po for 10 weeks. The class given is functional, organism-based. The essentials:
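Heterozygous human TNF transgenic mice (8 per group) were dosed orally for ten weeks with 20 or 50 mg/kg/day as a methylcellulose suspension, alongside vehicle and infliximab i.p. controls. Joint swelling and grip strength were scored weekly, and hind paws were examined histologically at the end.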

A short description of data set [13]: Tmax in mongrel dog at 30 mg/kg, po by LC-MS/MS analysis. The class given is ADME, organism-based, Canis lupus familiaris. The settings on record: in vivo.
Data set [14] in a line: Tmax in female Sprague-Dawley rat at 30 mg/kg, po by LC-MS/MS analysis. The settings on record: in vivo. The class given is ADME, organism-based.
Data set [15] can be described thus: Cmax in male Sprague-Dawley rat at 30 mg/kg, po by LC-MS/MS analysis. Type of data set: ADME, organism-based. More on the design: dose 30 mg/kg, route oral. The settings on record: in vivo.
Data set [16] deals with Cynomolgus monkey. Briefly: Toxicity in cynomolgus monkey assessed as decrease in PQ at 6 to 20 mg/kg, po. Type of data set: organism-based, Macaca fascicularis. The settings on record: in vivo.
In data set [17] the test system is Rattus norvegicus. Briefly: Toxicity in Sprague-Dawley rat assessed as mortality at 2000 mg/kg, po administered via gavage after 14 days. Type of data set: organism-based. The settings on record: in vivo, 336 h.
For data set [18], the system named is Rattus norvegicus. Kind of data set: Toxicity in Sprague-Dawley rat assessed as dyspnea at 2000 mg/kg, po administered via gavage measured on day 1 and 2. The settings on record: in vivo. Type of data set: organism-based.
For data set [19], the system named is Rattus norvegicus. Briefly: Toxicity in Sprague-Dawley rat assessed as premature death at 15 to 150 mg/kg, po administered via gavage for 28 days followed by 2 weeks off without dosing. Type of data set: organism-based. Particulars: in vivo. The gist of the method: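 Sprague–Dawley rats, 10–16 per group, 144 in total. Daily dosing for 28 days with vehicle or 15, 50 or 150 mg/kg; the top dose came from a range-finding study. Six males and six females from the control and high-dose groups were followed through a further 2-week treatment-free period. Clinical signs and histopathology recorded.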

The test system of data set [20] is Rattus norvegicus. Briefly: Toxicity in Sprague-Dawley rat assessed as increase in abdomen size at 150 mg/kg, po administered via gavage for daily 28 days followed by 2 weeks off without dosing. The settings on record: in vivo. Type of data set: organism-based.
Data set [21] can be described thus: Toxicity in cynomolgus monkey for 28 days. More on the design: species or system Macaca fascicularis. The settings on record: in vivo. The gist of the method: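 Cynomolgus monkeys, 32 in total, 3–5 per group. Dosed for 28 days with vehicle or 6, 12 or 20 mg/kg; the high dose was raised to 25 mg/kg/day after 1 week. Two males and two females from the control and high-dose groups were followed through a further 2-week treatment-free period. Deaths and clinical signs recorded.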

Data set [22] concerns Lymphocyte. Briefly: Clastogenicity in human lymphocytes in absence of S9 fraction by microneucleus test. The class given is toxicity, cell-based. The essentials: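 Cytogenetic clastogenicity assay in cultured human lymphocytes, run with and without S9 mix.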
The test system of data set [23] is Homo sapiens. Kind of data set: Cmax in human assessed as 4-(4-(4-fluorophenyl)-1-methyl-2-(methylsulfinyl)-1H-imidazol-5-yl)pyridin-2-amine formation at 20 mg, po administered as single dose. The class given is ADME, organism-based. Details: dose 20 mg, route oral. Particulars: in vivo. The gist of the method:
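Oral single-dose PK; plasma concentrations of parent and metabolite measured. Dogs: blood sampled 0.25 to 24 h after dosing. Humans: healthy subjects, placebo-controlled single-blind randomized consecutive dosing, plasma sampled predose and 0.25–36 h post dose. 10 mg also given fasting and fed in crossover. Parameters derived from individual concentration–time profiles.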

The nature of data set [24]: Drug uptake in LPS-stimulated female Lewis rat serum at 10 mg/kg, po pretreated for 5 hrs followed by LPS addition measured after 1.5 hrs post dose. The class given is ADME, organism-based. Particulars: read-out: Drug uptake. The essentials: as §2
For data set [25], the system named is Rattus norvegicus. Kind of data set: Toxicity in single po dosed rat assessed as increase in peak inspiratory flow at 100 to 300 mg/kg, po administered as single dose. Type of data set: organism-based. The settings on record: in vivo.
In data set [26] the target is Tyrosine-protein kinase Lck (Homo sapiens) (UniProt P06239). Briefly: Inhibition of Lck (unknown origin) at 10 uM.
For data set [27], the target named is Mitogen-activated protein kinase 1 (Homo sapiens) (UniProt P28482). Kind of data set: Inhibition of MAPK2 (unknown origin) at 10 uM.
In data set [28] the target is Casein kinase I isoform delta (Homo sapiens) (UniProt P48730). Briefly: Inhibition of CK1delta (unknown origin) at 3 uM relative to control.
For data set [29], the system named is Liver. Kind of data set: Drug level in human liver microsomes treated with CBS-3595 at 10 to 100 uM. Type of data set: ADME, microsome. The essentials:
as §1

Data set [30] is described as follows: Drug level in cynomolgus monkey liver microsomes treated with CBS-3595 at 10 to 100 uM. The class given is ADME, Macaca fascicularis, microsome. The gist of the method:
as §1

Sequence of Casein kinase I isoform delta (Homo sapiens) (P48730 whole entry, looked up, canonical isoform): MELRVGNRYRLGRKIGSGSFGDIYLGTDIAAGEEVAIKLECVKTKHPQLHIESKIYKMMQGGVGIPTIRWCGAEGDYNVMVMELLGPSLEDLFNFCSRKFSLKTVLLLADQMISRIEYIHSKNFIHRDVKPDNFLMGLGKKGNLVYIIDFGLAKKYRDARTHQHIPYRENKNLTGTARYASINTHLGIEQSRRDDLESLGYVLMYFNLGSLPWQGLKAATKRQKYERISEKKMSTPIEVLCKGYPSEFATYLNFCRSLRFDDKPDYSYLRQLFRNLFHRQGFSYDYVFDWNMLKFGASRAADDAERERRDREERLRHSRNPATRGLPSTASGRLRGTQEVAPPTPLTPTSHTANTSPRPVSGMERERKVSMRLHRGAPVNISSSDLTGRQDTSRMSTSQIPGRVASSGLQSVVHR
Sequence of Tyrosine-protein kinase Lck (Homo sapiens) (P06239 2-509 limits assumed): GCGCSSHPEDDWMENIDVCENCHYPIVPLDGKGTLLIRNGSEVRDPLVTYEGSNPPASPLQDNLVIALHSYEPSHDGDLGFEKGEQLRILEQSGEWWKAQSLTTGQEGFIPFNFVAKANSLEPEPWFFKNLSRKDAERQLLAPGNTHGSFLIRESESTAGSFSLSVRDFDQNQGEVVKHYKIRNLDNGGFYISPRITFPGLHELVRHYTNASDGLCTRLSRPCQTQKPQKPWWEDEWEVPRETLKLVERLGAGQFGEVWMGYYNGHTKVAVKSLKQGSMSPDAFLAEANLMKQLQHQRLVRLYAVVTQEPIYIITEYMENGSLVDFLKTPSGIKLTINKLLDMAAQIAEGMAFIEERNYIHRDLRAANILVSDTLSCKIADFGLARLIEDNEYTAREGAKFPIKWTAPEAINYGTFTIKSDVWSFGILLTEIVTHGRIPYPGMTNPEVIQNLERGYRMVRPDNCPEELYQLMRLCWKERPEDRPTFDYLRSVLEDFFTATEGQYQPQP
Sequence of Dual specificity mitogen-activated protein kinase kinase 6 (Homo sapiens) (P52564 whole entry): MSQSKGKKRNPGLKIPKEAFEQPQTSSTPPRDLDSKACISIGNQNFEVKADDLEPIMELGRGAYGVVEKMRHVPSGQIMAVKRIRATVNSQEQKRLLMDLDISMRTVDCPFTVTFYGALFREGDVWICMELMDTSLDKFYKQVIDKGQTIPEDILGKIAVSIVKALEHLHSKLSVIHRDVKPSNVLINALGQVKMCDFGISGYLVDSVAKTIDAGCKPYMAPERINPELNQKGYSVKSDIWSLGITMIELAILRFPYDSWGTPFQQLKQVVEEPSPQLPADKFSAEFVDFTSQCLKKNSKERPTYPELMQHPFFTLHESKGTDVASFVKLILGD
Sequence of Adenosine receptor A1 (Homo sapiens) (P30542 whole entry): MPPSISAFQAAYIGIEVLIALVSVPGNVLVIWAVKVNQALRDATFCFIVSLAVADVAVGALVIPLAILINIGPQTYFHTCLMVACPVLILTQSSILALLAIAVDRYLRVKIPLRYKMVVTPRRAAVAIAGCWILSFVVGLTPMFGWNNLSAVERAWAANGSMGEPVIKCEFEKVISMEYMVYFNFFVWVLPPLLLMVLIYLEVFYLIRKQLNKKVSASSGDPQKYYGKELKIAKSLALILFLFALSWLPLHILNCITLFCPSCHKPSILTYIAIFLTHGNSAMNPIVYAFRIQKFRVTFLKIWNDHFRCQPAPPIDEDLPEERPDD
Sequence of Ephrin type-B receptor 2 (Homo sapiens) (P29323 whole entry): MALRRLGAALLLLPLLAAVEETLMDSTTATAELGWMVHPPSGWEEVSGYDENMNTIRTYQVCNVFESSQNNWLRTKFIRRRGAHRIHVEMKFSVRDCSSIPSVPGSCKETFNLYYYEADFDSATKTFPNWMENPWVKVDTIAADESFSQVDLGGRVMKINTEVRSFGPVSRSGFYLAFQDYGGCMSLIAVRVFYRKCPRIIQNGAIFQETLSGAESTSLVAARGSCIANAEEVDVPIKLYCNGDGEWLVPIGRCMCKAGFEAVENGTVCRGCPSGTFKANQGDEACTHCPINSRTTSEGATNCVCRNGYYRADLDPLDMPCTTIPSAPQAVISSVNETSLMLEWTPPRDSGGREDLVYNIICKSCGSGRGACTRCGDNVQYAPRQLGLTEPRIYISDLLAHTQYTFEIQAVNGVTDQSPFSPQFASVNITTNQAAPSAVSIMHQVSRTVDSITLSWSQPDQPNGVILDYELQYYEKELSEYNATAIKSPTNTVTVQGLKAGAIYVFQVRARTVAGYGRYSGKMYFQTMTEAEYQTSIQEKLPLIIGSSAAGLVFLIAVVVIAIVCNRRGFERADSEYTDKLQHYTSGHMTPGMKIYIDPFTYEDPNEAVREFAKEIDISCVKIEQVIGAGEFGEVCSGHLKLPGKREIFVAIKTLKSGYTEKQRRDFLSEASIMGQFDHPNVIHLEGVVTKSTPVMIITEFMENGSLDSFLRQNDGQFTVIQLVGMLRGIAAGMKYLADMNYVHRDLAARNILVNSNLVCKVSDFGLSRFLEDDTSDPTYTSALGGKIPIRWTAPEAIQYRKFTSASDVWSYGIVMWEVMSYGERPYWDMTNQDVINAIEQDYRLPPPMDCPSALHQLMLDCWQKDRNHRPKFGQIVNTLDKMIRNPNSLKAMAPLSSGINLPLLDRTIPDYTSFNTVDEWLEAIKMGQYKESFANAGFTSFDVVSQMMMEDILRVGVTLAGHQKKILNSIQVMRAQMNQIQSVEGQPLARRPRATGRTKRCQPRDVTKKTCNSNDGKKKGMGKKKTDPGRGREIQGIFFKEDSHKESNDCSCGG
Sequence of Mitogen-activated protein kinase 1 (Homo sapiens) (P28482 whole entry, canonical isoform): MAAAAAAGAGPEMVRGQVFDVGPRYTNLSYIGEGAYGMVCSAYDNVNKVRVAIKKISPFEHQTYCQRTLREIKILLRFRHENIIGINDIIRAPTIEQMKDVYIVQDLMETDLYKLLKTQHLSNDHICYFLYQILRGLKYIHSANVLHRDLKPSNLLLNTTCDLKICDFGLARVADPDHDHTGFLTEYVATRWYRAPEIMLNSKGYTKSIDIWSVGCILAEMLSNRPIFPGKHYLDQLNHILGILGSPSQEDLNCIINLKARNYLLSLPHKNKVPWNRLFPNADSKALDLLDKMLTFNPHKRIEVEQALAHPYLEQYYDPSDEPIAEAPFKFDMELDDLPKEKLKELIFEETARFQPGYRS

For the compound `CC(=O)Nc1cc(-c2c(-c3ccc(F)cc3)nc([S+](C)[O-])n2C)ccn1` (stereo unspecified), the inhibition in data set [1] is 58%; in [2] it was 60%; in data set [3] it was 62%; in data set [5] it was “Dose-dependent effect”; in data set [6] it was “Dose-dependent effect”. The inhibition in vivo at 1 mg/kg in data set [4] was 43%. Also, the Drug metabolism entry in [7], in [8] and in [9] was “Metabolite_Detected” each time. Also, the concentration at 1.5 h in data set [10] is 237 ng/mL; in data set [24], 871 ng/mL. For the same compound, the Activity in data set [11] is 0.08 U/L; in [16], “Toxic”; in data set [17], “Non-Toxic”; in [18], “Toxic”; in data set [19] it was “Non-Toxic”; in [20], “Toxic”. Besides, the Activity result is listed as “Non-Toxic” in [22] and “Toxic” in data set [25]. For the same compound, the outcome in [12] was Active. For the same compound, the time of peak concentration (Tmax) in [13] and in data set [14] was 2 h throughout. Besides, the Cmax in data set [15] was 3400 nM; in data set [23] it was 309 nM. In data set [21], this compound registered an MTD at 672 h of 20 mg/kg. In [21], this compound gave a no-observed-adverse-effect level (NOAEL) at 672 h greater than 25 mg/kg.
Regarding `Cn1c([S+](C)[O-])nc(-c2ccc(F)cc2)c1-c1ccnc(N)c1` (stereo unspecified), the inhibition entry in [26] and in data set [27] was “inactive” in each case. Further, in data set [28], the inhibition was found to be 88%. For the same compound, the Drug metabolism result in data set [29] and in data set [30] was “Metabolite_Detected” in each case.
